As usually defined, the MIC is the smallest concentration in the dilution series that meets the test's criterion for growth inhibition.

Converted amounts (≈) assume the structure as drawn.

Common to all, as to assay type: functional
For assay [1], the system named is Escherichia coli. Put plainly: Antibacterial activity against Escherichia coli at 100 ug after 24 hrs by agar disc-diffusion method. As to conditions: read-out: IZ. An outline of the steps:
(§1)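 Agar disc diffusion on nutrient agar with bacterial strains from NCIM, Pune. Sterile 6 mm filter-paper discs were wetted with compound in DMSO and placed on plates already inoculated with each organism. Plates were incubated at 37 °C, and the diameter of the growth-inhibition zone was measured after 24 h.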
For orientation: In agar diffusion tests the substance spreads into inoculated agar from a disc or well.

Assay [2] relates to Klebsiella pneumoniae. Put plainly: Antibacterial activity against Klebsiella pneumoniae after 24 hrs by microdilution susceptibility method. Put shortly:
(§2)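 Microdilution susceptibility test on bacterial strains from NCIM, Pune. Microorganism suspensions were inoculated into wells containing the compound and incubated at 36 °C for 24 h. MIC was taken as the lowest concentration showing no turbidity, meaning complete inhibition of visible growth.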

Assay [3] concerns Staphylococcus aureus. Put plainly: Antibacterial activity against Staphylococcus aureus at 100 ug after 24 hrs by agar disc-diffusion method. The following applies: read-out: IZ. Put shortly: as §1
Assay [4] has as its system Bacillus subtilis. Put plainly: Antibacterial activity against Bacillus subtilis after 24 hrs by microdilution susceptibility method. Put shortly: as §2
A general note: In broth dilution the organism is exposed to a series of concentrations in liquid medium.

In assay [5] the test system is Fusarium solani. Put plainly: Antifungal activity against Fusarium solani at 100 ug after 48 hrs by agar disc-diffusion method. The following applies: read-out: IZ. An outline of the steps:
(§3)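 Fungal strains from NCIM, Pune, were tested by disc diffusion on nutrient agar. Sterile 6 mm paper discs moistened with the compound solution in DMSO were placed on plates pre-inoculated with each fungus. Plates were incubated at 37 °C, and the inhibition-zone diameter was read after 48 h.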

The test system of assay [6] is Escherichia coli. Put plainly: Antibacterial activity against Escherichia coli after 24 hrs by microdilution susceptibility method. Put shortly:
as §2

Assay [7] deals with Aspergillus niger. Put plainly: Antifungal activity against Aspergillus niger at 100 ug after 48 hrs by agar disc-diffusion method. The following applies: read-out: IZ. An outline of the steps: as §3
In assay [8] the test system is Staphylococcus aureus. Put plainly: Antibacterial activity against Staphylococcus aureus after 24 hrs by microdilution susceptibility method. An outline of the steps: as §2
Assay [9] concerns Fusarium solani. Put plainly: Antifungal activity against Fusarium solani after 48 hrs by microdilution susceptibility method. Put shortly:
(§4)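 Broth microdilution with fungi from NCIM, Pune. Fungal suspensions were added to wells containing the compound and incubated at 36 °C for 48 h. MIC was recorded as the lowest concentration with no turbidity, that is, no visible growth.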

Assay [10] deals with Bacillus subtilis. Put plainly: Antibacterial activity against Bacillus subtilis at 200 ug after 24 hrs by agar disc-diffusion method. The following applies: read-out: IZ. Put shortly: as §1
Assay [11] relates to Curvularia lunata. Put plainly: Antifungal activity against Curvularia lunata at 100 ug after 48 hrs by agar disc-diffusion method. As to conditions: read-out: IZ. Put shortly: as §3
Assay [12] has as its system Staphylococcus aureus. Put plainly: Antibacterial activity against Staphylococcus aureus at 200 ug after 24 hrs by agar disc-diffusion method. The following applies: read-out: IZ. Put shortly:
as §1

The test system of assay [13] is Curvularia lunata. Put plainly: Antifungal activity against Curvularia lunata at 200 ug after 48 hrs by agar disc-diffusion method. As to conditions: read-out: IZ. An outline of the steps:
as §3

Assay [14] concerns Aspergillus niger. Put plainly: Antifungal activity against Aspergillus niger at 200 ug after 48 hrs by agar disc-diffusion method. As to conditions: read-out: IZ. Put shortly:
as §3

Assay [15] concerns Aspergillus niger. Put plainly: Antifungal activity against Aspergillus niger after 48 hrs by microdilution susceptibility method. Put shortly: as §4
Assay [16] deals with Fusarium solani. Put plainly: Antifungal activity against Fusarium solani at 200 ug after 48 hrs by agar disc-diffusion method. As to conditions: read-out: IZ. An outline of the steps:
as §3

Assay [17] concerns Klebsiella pneumoniae. Put plainly: Antibacterial activity against Klebsiella pneumoniae at 100 ug after 24 hrs by agar disc-diffusion method. The following applies: read-out: IZ. Put shortly: as §1
Assay [18] relates to Escherichia coli. Put plainly: Antibacterial activity against Escherichia coli at 200 ug after 24 hrs by agar disc-diffusion method. The following applies: read-out: IZ. Put shortly:
as §1

Assay [19] relates to Klebsiella pneumoniae. Put plainly: Antibacterial activity against Klebsiella pneumoniae at 200 ug after 24 hrs by agar disc-diffusion method. The following applies: read-out: IZ. Put shortly: as §1
For assay [20], the system named is Curvularia lunata. Put plainly: Antifungal activity against Curvularia lunata after 48 hrs by microdilution susceptibility method. An outline of the steps: as §4
In assay [21] the test system is Bacillus subtilis. Put plainly: Antibacterial activity against Bacillus subtilis at 100 ug after 24 hrs by agar disc-diffusion method. The following applies: read-out: IZ. Put shortly:
as §1

With `O=S(=O)(Cc1nnc(S)s1)C1=NNC[C@@H]1c1ccc(Cl)cc1`, the zone of inhibition at 100 µg/disc was 22 mm with Escherichia coli [1]; 25 mm in the assay on Staphylococcus aureus [3]; 28 mm with Fusarium solani [5]; 26 mm in the assay with Aspergillus niger [7]; 23 mm in the assay on Curvularia lunata [11]; 24 mm with Klebsiella pneumoniae [17]. For the same compound, in the assay with Bacillus subtilis [21], the zone of inhibition at 100 µg/disc worked out at 28 mm. Moreover, the MIC was found to be 200 µg/mL (≈ 533 µM) in the assay with Klebsiella pneumoniae [2]; 200 µg/mL (≈ 533 µM) against Bacillus subtilis [4]; 200 µg/mL (≈ 533 µM) with Escherichia coli [6]; 100 µg/mL (≈ 267 µM) against Staphylococcus aureus [8]; 100 µg/mL (≈ 267 µM) with Fusarium solani [9]; 200 µg/mL (≈ 533 µM) in the assay with Aspergillus niger [15]. The compound also had an MIC against Curvularia lunata [20] of 100 µg/mL (≈ 267 µM). Moreover, the zone of inhibition at 200 µg/disc in the assay with Bacillus subtilis [10] is 31 mm; in the assay on Staphylococcus aureus [12] it was 29 mm; in the assay with Curvularia lunata [13], 26 mm; in the assay on Aspergillus niger [14] it was 29 mm; in the assay with Fusarium solani [16], 31 mm; in the assay with Escherichia coli [18], 27 mm. In addition, in the assay on Klebsiella pneumoniae [19], the zone of inhibition at 200 µg/disc came to 26 mm.

Values taken from ChEMBL document CHEMBL1156668, “Synthesis and antimicrobial activity of novel sulfone-linked bis heterocycles” (2008).
